The source made the active and inactive calls. No cut-off for these calls is given here.
Key:
Homo sapiens = species on record: Homo sapiens; test: Selectivity ratio of EC50 for human 5HT2A receptor to EC50 for M1 muscarinic receptor (unknown origin) by FLIPR assay
[1] = molecular target: T1, 5-hydroxytryptamine receptor 2A (Homo sapiens, UniProt P28223); test: Ratio of EC50 for human 5HT2A receptor by calcium fiux-based fluorescence assay to EC50 for 5HT2A by IP1 accumulation-based TR-FRET assay; type: functional
[2] = molecular target: T2, 5-hydroxytryptamine receptor 2C (Homo sapiens) (UniProt P28335); test: Agonist activity at human 5HT2C receptor expressed in HEK293 cells assessed as induction of intracellular calcium release by fluorescence assay relative to 5HT; type: functional, cell-based
T2 sequence (whole entry): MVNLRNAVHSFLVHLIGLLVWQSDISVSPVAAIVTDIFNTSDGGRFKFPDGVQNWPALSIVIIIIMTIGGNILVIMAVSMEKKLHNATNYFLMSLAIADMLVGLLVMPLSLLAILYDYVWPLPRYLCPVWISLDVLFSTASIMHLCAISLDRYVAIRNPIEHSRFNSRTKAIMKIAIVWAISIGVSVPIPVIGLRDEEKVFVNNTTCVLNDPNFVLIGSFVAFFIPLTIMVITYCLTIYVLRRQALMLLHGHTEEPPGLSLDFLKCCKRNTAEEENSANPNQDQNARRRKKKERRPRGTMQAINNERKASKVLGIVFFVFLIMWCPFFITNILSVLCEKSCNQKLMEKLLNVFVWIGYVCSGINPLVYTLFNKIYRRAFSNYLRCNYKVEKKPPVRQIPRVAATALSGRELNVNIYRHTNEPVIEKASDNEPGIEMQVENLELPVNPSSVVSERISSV
In short: (§1)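 Stable polyclonal 5-HT2A or 5-HT2C HEK293 cells seeded on poly-D-lysine plates (6 × 10⁴ cells/well). Next day loaded with Fluo-4/AM for 1 h at 37 °C in HBSS/20 mM HEPES/1 mM CaCl₂/1 mM MgCl₂/2.5 mM probenecid, pH 7.4. Fluorescence (485 ex/525 em) recorded before and up to 90 s after agonist. Response relative to 5-HT on the same plate. Duplicate, at least three times.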

[3] = molecular target: T1, 5-hydroxytryptamine receptor 2A; test: Agonist activity at human 5HT2A receptor expressed in HEK293 cells assessed as induction of intracellular calcium release by fluorescence assay relative to 5HT; type: functional, cell-based; in short: as §1
Mus musculus [4] = test: Procognitive effect in C57Bl/6J mouse assessed as time spent in novel arm at 0.43 mg/kg, po administered 30 mins prior to acquisition trial measured after 24 hrs in presence of SB242084; type: functional
In short: (§2)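 Male C57Bl/6J mice aged 8 weeks, two-trial place recognition Y-maze. 3 min acquisition with two arms open; 24 h ITI; 3 min retention with all three arms open. Drug given po 30 min before acquisition, vehicle 10% HP-βCD. SB242084 2.1 mg/kg co-administered where stated; doses as free base. Readouts are % distance, arm entries and time in each arm. Familiar arms pooled; one-way ANOVA.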

Mus musculus [5] = test: Procognitive effect in C57Bl/6J mouse assessed as number of familiar arm entry at 0.43 mg/kg, po administered 30 mins prior to acquisition trial measured after 24 hrs in presence of SB242084; type: functional; in short: as §2
Mus musculus [6] = test: Procognitive effect in C57Bl/6J mouse assessed as number of novel arm entry at 0.43 mg/kg, po administered 30 mins prior to acquisition trial measured after 24 hrs in presence of SB242084; type: functional; in short: as §2
Mus musculus [7] = test: Procognitive effect in C57Bl/6J mouse assessed as distance traveled in the familiar arm at 0.43 mg/kg, po administered 30 mins prior to acquisition trial measured after 24 hrs in presence of SB242084 (reference value: 31.5 +/- 2.9%); type: functional; in short: as §2
Mus musculus [8] = test: Procognitive effect in C57Bl/6J mouse assessed as time spent in novel arm at 0.43 mg/kg, po administered 30 mins prior to acquisition trial measured after 24 hrs by Y-maze test; type: functional; in short: as §2
Mus musculus [9] = test: Procognitive effect in C57Bl/6J mouse assessed as distance traveled in the novel arm at 0.43 mg/kg, po administered 30 mins prior to acquisition trial measured after 24 hrs by Y-maze test (reference value: 37 +/- 5.8%); type: functional; in short: as §2
[10] = molecular target: T3, 5-hydroxytryptamine receptor 2C (Rattus norvegicus) (UniProt P08909); test: Displacement of [125I]-N-(p-I-Bn)-THAZ from 5HT2C in Sprague-Dawley rat hippocampal membrane at 100 uM after 40 mins by autoradiography; type: tissue-based; conditions: Hippocampus
T3 sequence (whole entry): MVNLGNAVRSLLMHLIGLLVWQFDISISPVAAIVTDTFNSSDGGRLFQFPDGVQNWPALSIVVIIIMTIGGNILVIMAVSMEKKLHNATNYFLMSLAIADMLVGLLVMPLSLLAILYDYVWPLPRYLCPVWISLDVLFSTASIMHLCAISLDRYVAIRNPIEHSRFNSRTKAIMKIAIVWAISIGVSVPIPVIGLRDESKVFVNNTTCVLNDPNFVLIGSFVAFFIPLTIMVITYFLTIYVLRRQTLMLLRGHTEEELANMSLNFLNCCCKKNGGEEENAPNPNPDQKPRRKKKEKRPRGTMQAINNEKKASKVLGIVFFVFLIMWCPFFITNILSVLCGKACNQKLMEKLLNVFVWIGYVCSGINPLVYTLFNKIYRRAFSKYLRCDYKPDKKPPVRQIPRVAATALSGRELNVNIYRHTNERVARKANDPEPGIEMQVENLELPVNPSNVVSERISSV

[11] = molecular target: T3, 5-hydroxytryptamine receptor 2C (Rattus norvegicus); test: Displacement of [125I]-N-(p-I-Bn)-THAZ from 5HT2C receptor in Sprague-Dawley rat midbrain membrane at 100 uM after 40 mins by autoradiography; type: tissue-based
[12] = molecular target: T3, 5-hydroxytryptamine receptor 2C (Rattus norvegicus); test: Displacement of [125I]-N-(p-I-Bn)-THAZ from 5HT2C receptor in Sprague-Dawley rat cortical membrane at 100 uM after 40 mins by autoradiography
[13] = molecular target: T1, 5-hydroxytryptamine receptor 2A; test: biochemical; type: cell-based, tsA201; conditions: read-out: Ki
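Throughout, for Ki: radioligand displacement of [3H]ketanserin on membranes of tsA201 cells expressing the receptor, incubated 1 hr, bound radioactivity read by scintillation counting.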

T1 sequence (P28223 whole entry): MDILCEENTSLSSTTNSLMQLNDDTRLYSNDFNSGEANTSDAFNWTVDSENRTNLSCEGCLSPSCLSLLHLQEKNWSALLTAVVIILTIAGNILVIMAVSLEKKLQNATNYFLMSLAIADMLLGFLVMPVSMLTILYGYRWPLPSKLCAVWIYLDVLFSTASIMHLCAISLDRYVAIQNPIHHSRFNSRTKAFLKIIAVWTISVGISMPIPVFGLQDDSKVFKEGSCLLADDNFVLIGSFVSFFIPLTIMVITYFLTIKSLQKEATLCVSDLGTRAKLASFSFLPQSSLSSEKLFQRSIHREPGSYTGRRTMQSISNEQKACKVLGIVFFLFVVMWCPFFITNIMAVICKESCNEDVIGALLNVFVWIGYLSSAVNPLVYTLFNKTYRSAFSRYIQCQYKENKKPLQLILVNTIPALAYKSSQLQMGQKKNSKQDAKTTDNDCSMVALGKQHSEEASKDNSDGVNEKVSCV

O=c1c2c(on1Cc1ccccc1)CCNCC2
Ratio EC50 (Homo sapiens): 20
Ratio EC50 [1]: 2
Emax [2]: 90%
Emax [3]: 80%
Activity (Mus musculus [4]): 36.6%
Activity (Mus musculus [5]): 33.6%
Activity (Mus musculus [6]): 32.8%
Activity (Mus musculus [7]): 32.6%
Activity (Mus musculus [8]): 38.8%
Activity (Mus musculus [9]): 40.4%
Activity [10]: inactive
Activity [11]: Active
Activity [12]: Active
Ki [13]: 8.8 µM

Source: ChEMBL document CHEMBL2331121, “Design, synthesis, and pharmacological characterization of N- and O-substituted 5,6,7,8-tetrahydro-4H-isoxazolo[4,5-d]azepin-3-ol analogues: novel 5-HT(2A)/5-HT(2C) receptor agonists with pro-cognitive properties” (J Med Chem, 2013)
